Measured values from ChEMBL document CHEMBL1141663, “Synthesis and antibacterial activity of bis-[2-hydroxy-3-(1,7,8,9,10-pentamethyl-3,5-dioxo-4-aza-tricyclo[5.2.1.0(2,6)]dec-8-en-4-yloxy)-propyl]-dimethyl-ammonium chloride” (2008).
Active and inactive are the calls of the source. No cut-off for these calls is given here.

Columns and labels:
Pseudomonas aeruginosa = test: Antibacterial activity against Pseudomonas aeruginosa ATCC 15442 at 400 ug/disk […] by disc-diffusion method; format: functional, organism-based
Staphylococcus aureus [1] = test: Antibacterial activity against Staphylococcus aureus NCTC 4163 at 100 ug/disk after 24 to 48 hrs by disc-diffusion method; format: functional; conditions: read-out: IZ
Escherichia coli [2] = test: Antibacterial activity against Escherichia coli ATCC 25922 at 100 ug/disk […] by disc-diffusion method; format: functional, organism-based
[3] = system: Bordetella bronchiseptica; test: Antibacterial activity against Bordetella bronchiseptica ATCC 4617 at 400 ug/disk […] by disc-diffusion method; format: functional; conditions: read-out: IZ
Staphylococcus aureus [4] = test: Antibacterial activity against methicillin-susceptible Staphylococcus aureus 36/05 isolates after 18 hrs; format: functional
Procedure, shortened: (§1)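 Agar-dilution MIC on Mueller–Hinton II agar per CLSI guidelines. Aqueous test solutions were added to liquid agar to give two dilution series across 6.25–400 µg/mL. Solidified plates were spot-inoculated with 2 µL aliquots to a final inoculum of 10^4 […]. […] Strains were standard S. aureus strains or hospital patient isolates typed MSSA/MRSA.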

Staphylococcus aureus [5] = test: Antibacterial activity against methicillin-susceptible Staphylococcus aureus 14/04 isolates after 18 hrs; format: functional; procedure, shortened: as §1
Staphylococcus aureus [6] = test: Antibacterial activity against methicillin-susceptible Staphylococcus aureus 72/05 isolates after 18 hrs; format: functional; procedure, shortened: as §1
Staphylococcus aureus [7] = test: Antibacterial activity against methicillin-susceptible Staphylococcus aureus 6/04 isolates after 18 hrs; format: functional; procedure, shortened: as §1
Enterococcus hirae = test: Antibacterial activity against Enterococcus hirae ATCC 10541 at 100 ug/disk […] by disc-diffusion method; format: functional; conditions: read-out: IZ
Staphylococcus aureus [8] = test: Antibacterial activity against methicillin-susceptible Staphylococcus aureus 112/06 isolates after 18 hrs; format: functional; procedure, shortened: as §1
Staphylococcus aureus [9] = test: Antibacterial activity against methicillin-resistant Staphylococcus aureus 1/04 isolates after 18 hrs; format: functional; procedure, shortened: as §1
Staphylococcus aureus [10] = test: Antibacterial activity against methicillin-susceptible Staphylococcus aureus 38/05 isolates after 18 hrs; format: functional; procedure, shortened: as §1
Staphylococcus aureus [11] = test: Antibacterial activity against methicillin-resistant Staphylococcus aureus 53/05 isolates after 18 hrs; format: functional; procedure, shortened: as §1
Staphylococcus aureus [12] = test: Antibacterial activity against methicillin-susceptible Staphylococcus aureus 60/05 isolates after 18 hrs; format: functional; procedure, shortened: as §1
Staphylococcus aureus [13] = test: Antibacterial activity against Staphylococcus aureus ATCC 25923 at 100 ug/disk after 24 to 48 hrs by disc-diffusion method; format: functional; conditions: read-out: IZ
Staphylococcus aureus [14] = test: Antibacterial activity against methicillin-susceptible Staphylococcus aureus 2/04 isolates after 18 hrs; format: functional; procedure, shortened: as §1
Staphylococcus aureus [15] = test: Antibacterial activity against methicillin-resistant Staphylococcus aureus 79/05 isolates after 18 hrs; format: functional; procedure, shortened: as §1
Bacillus subtilis = test: Antibacterial activity against Bacillus subtilis ATCC 6633 at 100 ug/disk […] by disc-diffusion method; format: functional; conditions: read-out: IZ
Staphylococcus aureus [16] = test: Antibacterial activity against methicillin-susceptible Staphylococcus aureus 42/05 isolates after 18 hrs; format: functional; procedure, shortened: as §1
Staphylococcus aureus [17] = test: Antibacterial activity against methicillin-resistant Staphylococcus aureus 80/05 isolates after 18 hrs; format: functional; procedure, shortened: as §1
Staphylococcus aureus [18] = test: Antibacterial activity against methicillin-resistant Staphylococcus aureus 46/05 isolates after 18 hrs; format: functional; procedure, shortened: as §1
Escherichia coli [19] = test: Antibacterial activity against Escherichia coli ATCC 10538 at 100 ug/disk […] by disc-diffusion method; format: functional, organism-based
Staphylococcus aureus [20] = test: Antibacterial activity against methicillin-resistant Staphylococcus aureus 84/05 isolates after 18 hrs; format: functional; procedure, shortened: as §1
Staphylococcus aureus [21] = test: Antibacterial activity against methicillin-resistant Staphylococcus aureus 54/05 isolates after 18 hrs; format: functional; procedure, shortened: as §1
Staphylococcus aureus [22] = test: Antibacterial activity against methicillin-resistant Staphylococcus aureus 93/06 isolates after 18 hrs; format: functional; procedure, shortened: as §1
Candida albicans = test: Antimicrobial activity against Candida albicans ATCC 10231 at 400 ug/disk after 24 to 48 hrs by disc-diffusion method; format: functional; conditions: read-out: IZ
Procedure, shortened: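 Antifungal disc diffusion on YNB agar under CLSI guidelines. Sterile 10 mm filter-paper discs were loaded from aqueous solution with 100 or 400 µg of compound per disc. Plates were read after 24–48 h incubation at 30 °C.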

Staphylococcus aureus [23] = test: Antibacterial activity against Staphylococcus aureus ATCC 6538P at 400 ug/disk after 24 to 48 hrs by disc-diffusion method; format: functional; conditions: read-out: IZ
Staphylococcus aureus [24] = test: Antibacterial activity against methicillin-susceptible Staphylococcus aureus 3/04 isolates after 18 hrs; format: functional; procedure, shortened: as §1
Staphylococcus aureus [25] = test: Antibacterial activity against methicillin-resistant Staphylococcus aureus 47/05 isolates after 18 hrs; format: functional; procedure, shortened: as §1
Staphylococcus aureus [26] = test: Antibacterial activity against methicillin-susceptible Staphylococcus aureus 65/05 isolates after 18 hrs; format: functional; procedure, shortened: as §1
Staphylococcus aureus [27] = test: Antibacterial activity against methicillin-susceptible Staphylococcus aureus 69/05 isolates after 18 hrs; format: functional; procedure, shortened: as §1
Staphylococcus aureus [28] = test: Antibacterial activity against Staphylococcus aureus NCTC 4163 at 400 ug/disk after 24 to 48 hrs by disc-diffusion method; format: functional; conditions: read-out: IZ
Staphylococcus aureus [29] = test: Antibacterial activity against Staphylococcus aureus ATCC 29213 after 18 hrs; format: functional; conditions: ATCC 29213, 18 h; procedure, shortened: as §1

SMILES: CC1=C(C)C2(C)C3C(=O)N(OCC(O)C[N+](C)(C)CC(O)CON4C(=O)C5C(C4=O)C4(C)C(C)=C(C)C5(C)C4C)C(=O)C3C1(C)C2C.[Cl-] (stereo not drawn)
- Activity (Pseudomonas aeruginosa): inactive
- zone of inhibition at 100 µg/disc (Staphylococcus aureus [1]): 17 mm
- Activity (Escherichia coli [2]): inactive
- zone of inhibition at 400 µg/disc [3]: 21 mm
- MIC (Staphylococcus aureus [4]): 50 µg/mL
- MIC (Staphylococcus aureus [5]): 25 µg/mL
- MIC (Staphylococcus aureus [6]): 50 µg/mL
- MIC (Staphylococcus aureus [7]): 25 µg/mL
- zone of inhibition at 100 µg/disc (Enterococcus hirae): 14 mm
- MIC (Staphylococcus aureus [8]): 50 µg/mL
- MIC (Staphylococcus aureus [9]): 50 µg/mL
- MIC (Staphylococcus aureus [10]): 50 µg/mL
- MIC (Staphylococcus aureus [11]): 50 µg/mL
- MIC (Staphylococcus aureus [12]): 25 µg/mL
- zone of inhibition at 100 µg/disc (Staphylococcus aureus [13]): 16 mm
- MIC (Staphylococcus aureus [14]): 25 µg/mL
- MIC (Staphylococcus aureus [15]): 200 µg/mL
- zone of inhibition at 100 µg/disc (Bacillus subtilis): 25 mm
- MIC (Staphylococcus aureus [16]): 25 µg/mL
- MIC (Staphylococcus aureus [17]): 50 µg/mL
- MIC (Staphylococcus aureus [18]): 50 µg/mL
- Activity (Escherichia coli [19]): inactive
- MIC (Staphylococcus aureus [20]): 50 µg/mL
- MIC (Staphylococcus aureus [21]): 50 µg/mL
- MIC (Staphylococcus aureus [22]): 25 µg/mL
- zone of inhibition at 400 µg/disc (Candida albicans): 14 mm
- zone of inhibition at 400 µg/disc (Staphylococcus aureus [23]): 23 mm
- MIC (Staphylococcus aureus [24]): 25 µg/mL
- MIC (Staphylococcus aureus [25]): 50 µg/mL
- MIC (Staphylococcus aureus [26]): 25 µg/mL
- MIC (Staphylococcus aureus [27]): 25 µg/mL
- zone of inhibition at 400 µg/disc (Staphylococcus aureus [28]): 24 mm
- MIC (Staphylococcus aureus [29]): 50 µg/mL
